Measured values pooled from the literature.
Lines come from different studies, so protocols differ.

SMILES | system | conditions | Tmax
CC(C)(C)N/[N+]([O-])=N/OC1CCN(c2ccc(C#N)cn2)CC1 | male human, plasma | oral, single dose, healthy volunteers | 1 to 2 h
O=C(Nc1c(Cl)cncc1Cl)c1ccc(OC(F)F)c(OCC2CC2)c1 | human, plasma | oral, 0.5 mg, single dose | 0.75 h
CC(C)n1cc(C#N)c2cc(-n3cc(C(=O)O)cn3)ccc21 | human, plasma | oral, 200 mg, single dose, fed, healthy volunteers | 5 h
CC(C)(Sc1ccncc1-c1ccc(C#N)c2ccccc12)C(=O)O | male human, plasma | oral, 40 mg, single dose, fasted, healthy volunteers | 0.75 h
C=CC(=O)N1CCC(Oc2cc3c(Nc4ccc(Cl)c(Cl)c4F)ncnc3cc2OC)CC1 | human, plasma | oral, 16 mg, single dose, fed | 3.01 h
CC(C)(O)c1ccccc1-c1ccc2[nH]c(/C=C/c3ccc(C(F)(F)F)cc3)nc2c1 | male human, plasma | oral, 30 mg, single dose, fasted | 3.03 h
C#Cc1cccc(Nc2ncnc3cc(OCCOC)c(OCCOC)cc23)c1 | human, plasma | oral, 50 mg, patients | 4 h
CCc1nc(C(N)=O)c(Nc2ccc(N3CCC(N4CCN(C)CC4)CC3)c(OC)c2)nc1NC1CCOCC1 | human, plasma | oral, 300 mg, multiple doses, patients | 6.93 h
Nc1cc(C(F)(F)F)c(-c2cc(N3CCOCC3)nc(N3CCOCC3)n2)cn1 | human, plasma | oral, 25 mg/day, patients | 1 h
C/C(=C\c1csc(C)n1)[C@@H]1C[C@@H]2O[C@]2(C)CCC[C@H](C)[C@H](O)[C@@H](C)C(=O)C(C)(C)[C@@H](O)CC(=O)N1 | human, plasma | intravenous, 15 mg/m², patients | 0.8 h
CCc1nc2c(C)cc(N3CCN(CC(=O)N4CC(O)C4)CC3)cn2c1N(C)c1nc(-c2ccc(F)cc2)c(C#N)s1 | human, plasma | oral, 600 mg, single dose, fed, healthy volunteers | 3.5 h
O=C(O)C[C@H](O)C[C@H](O)/C=C/c1c(C2CC2)nc2ccccc2c1-c1ccc(F)cc1 | human, plasma | oral, 2 mg, single dose, fasted, healthy volunteers, tablet | 1.17 h
C[C@@]1(c2cc(NC(=O)c3ccc(C#N)cn3)ccc2F)C=CSC(N)=N1 | human, plasma | oral, 10 mg, single dose | 0.88 h
FC(F)(F)c1ccc(CNc2ccc(Cc3c[nH]c4ncc(Cl)cc34)cn2)cn1 | human, plasma | oral, 600 mg, single dose, healthy volunteers | 2.5 h
CC(C)[C@H](N)C(=O)NCCCS(=O)(=O)O | human, plasma | oral, 256.5 mg, multiple doses, twice daily, fasted | 0.5 h
Oc1cc(O)c2c(c1)O[C@@H](c1ccc(O)c(O)c1)[C@@H](O)C2 | human, plasma | oral, 100 mg, single dose | 1 h
COc1ccc([C@@H]2CN(C(=O)[C@@H](O)CO)C[C@@]2(C)[C@@H](C)O)cc1OC1CN(c2ccc(C)cn2)C1 | human, plasma | oral, 30 mg, single dose, healthy volunteers | 3.88 h

SMILES | system | conditions | Tmax
C#C[C@]1(COP(=O)(O)OP(=O)(O)OP(=O)(O)O)O[C@@H](n2cnc3c(N)nc(F)nc32)C[C@@H]1O | human, plasma | oral, 400 mg, single dose | 12.1 h
NS(=O)(=O)NCCNc1nonc1C(=NO)Nc1ccc(F)c(Br)c1 | human, plasma | oral, 500 mg, multiple doses, twice daily, steady state, patients | 2 h
c1cnc2ccc(Nc3nc(NC4CC4)c4nc[nH]c4n3)cc2c1 | human, plasma | oral, 100 mg/m², patients | 5.7 h
C[C@@H](c1ccc2nccn2c1)n1nnc2ncc(-c3cnn(C)c3)nc21 | human, plasma | oral, 200 mg | 2.5 h
C[C@@H](Nc1cc(F)cc(F)c1)c1cc(C(=O)N(C)C)cc2c(=O)cc(N3CCOCC3)oc12 | human, plasma | oral, 180 mg, single dose, patients | 1.98 h
CNCC[C@H](Oc1cccc2ccccc12)c1cccs1 | female human, plasma | oral, 30 mg, multiple doses, once daily | 4.7 h
COc1cc(N2CCC(N3CCN(C)CC3)CC2)ccc1Nc1ncnc(Nc2ccccc2S(=O)(=O)C(C)C)n1 | human, plasma | oral, 75 mg, multiple doses, patients | 3.32 h
CO[C@H]1/C=C\C=C(/C)C(=O)NC2=CC(=O)C(NCCN(C)C)=C(C[C@@H](C)C[C@H](OC)[C@H](O)[C@@H](C)/C=C(\C)[C@@H]1OC(N)=O)C2=O | human, plasma | intravenous, 27 mg/m², patients, infusion | 0.9 h
CCCCOC(=O)N1CCN(C(=O)[C@H](CP(=O)(O)O)NC(=O)c2cc(N3CC[C@H](OC)C3)nc(-c3ccccc3)n2)CC1 | human, plasma | subcutaneous, 8 mg, single dose | 0.667 h
Cc1nc(NC(=O)N2CCC[C@H]2C(N)=O)sc1-c1ccnc(C(C)(C)C(F)(F)F)c1 | human, plasma | oral, 90 mg, patients | 2 h
CS(=O)(=O)CCC#N | human, plasma | oral, 1000 mg, single dose, fasted | 1.5 h
CO[C@@H]1[C@H](OC(=O)N2CC(CCN3CCOCC3)C2)CC[C@]2(CO2)[C@H]1[C@@]1(C)O[C@@H]1CC=C(C)C | human, plasma | subcutaneous, 4.8 mg, single dose, healthy volunteers | 0.25 h
CCO[C@H]1CCN(Cc2c(OC)cc(C)c3[nH]ccc23)[C@H](c2ccc(C(=O)O)cc2)C1 | human, plasma | oral, 100 mg, multiple doses, twice daily, patients | 1.53 h
CC(C)[C@](O)(c1ccc2cc(OC(F)F)c(OC(F)F)cc2c1)c1c[nH]nn1 | female human, plasma | oral, 750 mg, single dose | 3 h
C=CC(=O)N(C)CCOc1c(N)ncnc1-c1cc(F)cc(NC(=O)c2ccc(C3CC3)cc2F)c1C | human, blood | oral, 600 mg, single dose, healthy volunteers | 1.02 h
Cn1cc(-c2ccc(S(=O)(=O)[C@@H]3C[C@@H](C(=O)NC4(C#N)CC4)N(C(=O)C4(C(F)(F)F)CC4)C3)c(C(F)(F)F)c2)cn1 | human, plasma | oral, 100 mg, single dose, fed | 5 h
Cc1nc(-c2cn3c(n2)-c2ccc(-c4cnn(C(C)(C)C(N)=O)c4)cc2OCC3)n(C(C)C)n1 | human, plasma | oral, 6 mg, patients | 2.05 h
